Data from ChEMBL document CHEMBL2311425, “Histone deacetylase (HDAC) inhibitors with a novel connecting unit linker region reveal a selectivity profile for HDAC4 and HDAC5 with improved activity against chemoresistant cancer cells” (J Med Chem, 2013).

How the values were obtained:
Histone deacetylase 11 = target: T1, Histone deacetylase 11 (Homo sapiens, UniProt Q96DB2); test: Inhibition of human HDAC11 by fluorescence assay
T1 sequence (Q96DB2 whole entry): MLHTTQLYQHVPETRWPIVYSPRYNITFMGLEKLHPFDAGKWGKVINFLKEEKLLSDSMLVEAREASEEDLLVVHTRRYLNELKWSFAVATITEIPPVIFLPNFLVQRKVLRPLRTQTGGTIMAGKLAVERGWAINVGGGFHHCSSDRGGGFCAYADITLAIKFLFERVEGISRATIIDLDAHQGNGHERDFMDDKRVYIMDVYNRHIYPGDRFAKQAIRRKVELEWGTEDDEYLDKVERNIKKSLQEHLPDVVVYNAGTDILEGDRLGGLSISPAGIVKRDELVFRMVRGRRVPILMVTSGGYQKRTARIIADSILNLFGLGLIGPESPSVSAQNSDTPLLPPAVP

Histone deacetylase 8 = target: T2, Histone deacetylase 8 (Homo sapiens, UniProt Q9BY41); test: Inhibition of human HDAC8 by fluorescence assay
T2 sequence (Q9BY41 whole entry): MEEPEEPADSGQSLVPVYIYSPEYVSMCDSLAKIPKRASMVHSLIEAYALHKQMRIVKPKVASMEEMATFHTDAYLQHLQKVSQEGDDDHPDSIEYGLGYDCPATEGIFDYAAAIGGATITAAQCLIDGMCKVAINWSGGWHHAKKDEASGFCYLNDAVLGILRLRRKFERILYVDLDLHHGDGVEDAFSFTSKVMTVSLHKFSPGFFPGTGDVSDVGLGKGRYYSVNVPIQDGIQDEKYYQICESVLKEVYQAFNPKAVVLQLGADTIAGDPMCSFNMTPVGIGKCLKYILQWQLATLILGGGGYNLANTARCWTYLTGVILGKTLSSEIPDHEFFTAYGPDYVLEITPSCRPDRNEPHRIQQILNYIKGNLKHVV

[1] = target: T3, Protein deacetylase HDAC6 (Homo sapiens, UniProt Q9UBN7); test: Inhibition of human HDAC6 by fluorescence assay
T3 sequence (Q9UBN7 whole entry): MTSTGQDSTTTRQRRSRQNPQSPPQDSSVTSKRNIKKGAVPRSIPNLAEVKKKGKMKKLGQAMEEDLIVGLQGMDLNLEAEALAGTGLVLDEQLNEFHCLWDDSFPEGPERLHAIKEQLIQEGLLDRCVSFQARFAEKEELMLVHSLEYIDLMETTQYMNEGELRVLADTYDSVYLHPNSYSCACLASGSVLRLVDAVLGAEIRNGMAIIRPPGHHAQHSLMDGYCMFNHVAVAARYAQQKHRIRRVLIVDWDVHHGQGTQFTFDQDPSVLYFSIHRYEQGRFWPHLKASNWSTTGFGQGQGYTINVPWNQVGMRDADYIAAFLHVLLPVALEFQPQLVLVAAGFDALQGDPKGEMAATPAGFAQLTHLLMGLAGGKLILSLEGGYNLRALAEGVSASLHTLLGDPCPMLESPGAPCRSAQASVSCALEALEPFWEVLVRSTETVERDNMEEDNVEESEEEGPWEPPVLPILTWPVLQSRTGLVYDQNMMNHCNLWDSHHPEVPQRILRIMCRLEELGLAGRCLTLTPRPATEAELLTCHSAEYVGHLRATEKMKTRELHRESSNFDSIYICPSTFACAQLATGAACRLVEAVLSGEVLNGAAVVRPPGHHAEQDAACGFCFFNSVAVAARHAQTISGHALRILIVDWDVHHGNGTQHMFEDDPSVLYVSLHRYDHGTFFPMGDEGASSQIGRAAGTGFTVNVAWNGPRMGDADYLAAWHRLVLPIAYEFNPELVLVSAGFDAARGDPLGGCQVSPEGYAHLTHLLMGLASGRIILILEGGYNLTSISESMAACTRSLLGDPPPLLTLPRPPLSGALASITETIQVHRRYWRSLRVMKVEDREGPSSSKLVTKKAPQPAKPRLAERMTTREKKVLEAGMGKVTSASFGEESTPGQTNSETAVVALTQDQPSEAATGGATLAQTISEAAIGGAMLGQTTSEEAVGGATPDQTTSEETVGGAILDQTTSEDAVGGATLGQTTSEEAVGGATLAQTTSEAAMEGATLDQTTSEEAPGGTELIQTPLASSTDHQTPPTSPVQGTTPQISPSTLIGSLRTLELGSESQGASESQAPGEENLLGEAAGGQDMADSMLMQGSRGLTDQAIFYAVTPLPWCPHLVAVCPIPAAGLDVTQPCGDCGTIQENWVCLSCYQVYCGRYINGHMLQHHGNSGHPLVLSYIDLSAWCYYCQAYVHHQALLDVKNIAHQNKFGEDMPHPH

Histone deacetylase 5 = Histone deacetylase 5 (Homo sapiens, UniProt Q9UQL6); test: Inhibition of human HDAC5 by fluorescence assay
Histone deacetylase 4 = Histone deacetylase 4 (Homo sapiens, UniProt P56524); test: Inhibition of human HDAC4 by fluorescence assay
Histone deacetylase 2 = Histone deacetylase 2 (Homo sapiens, UniProt Q92769); test: Inhibition of human HDAC2 by fluorescence assay
Histone deacetylase 1 = Histone deacetylase 1 (Homo sapiens, UniProt Q13547); test: Inhibition of human HDAC1 by fluorescence assay
Histone deacetylase [2] = test: Inhibition of HDAC in cisplatin resistant human KYSE-510 cells after 18 hrs by fluorescence assay; assay type: cell-based
Histone deacetylase [3] = test: Inhibition of HDAC in cisplatin sensitive human KYSE-510 cells after 18 hrs by fluorescence assay; assay type: cell-based
Histone deacetylase [4] = test: Inhibition of HDAC in cisplatin resistant human CAL27 cells after 18 hrs by fluorescence assay; assay type: cell-based; conditions: cal-27
Histone deacetylase [5] = test: Inhibition of HDAC in cisplatin sensitive human CAL27 cells after 18 hrs by fluorescence assay; assay type: cell-based; conditions: cal-27
Histone deacetylase [6] = test: Inhibition of HDAC in cisplatin resistant human MDA-MB-231 cells after 18 hrs by fluorescence assay; assay type: cell-based
Histone deacetylase [7] = test: Inhibition of HDAC in cisplatin sensitive human MDA-MB-231 cells after 18 hrs by fluorescence assay; assay type: cell-based
KYSE-510 [8] = test: Cytotoxicity against cisplatin sensitive human KYSE-510 cells after 72 hrs by MTT assay; assay type: functional, cell-based; conditions: KYSE-510, 72 h
KYSE-510 [9] = test: Cytotoxicity against cisplatin resistant human KYSE-510 cells after 72 hrs by MTT assay; assay type: functional, cell-based; conditions: KYSE-510, 72 h
CAL-27 [10] = test: Cytotoxicity against cisplatin resistant human CAL27 cells after 72 hrs by MTT assay; assay type: functional, cell-based; conditions: CAL-27, 72 h
CAL-27 [11] = test: Cytotoxicity against cisplatin sensitive human CAL27 cells after 72 hrs by MTT assay; assay type: functional, cell-based; conditions: CAL-27, 72 h
MDA-MB-231 [12] = test: Cytotoxicity against cisplatin resistant human MDA-MB-231 cells after 72 hrs by MTT assay; assay type: functional, cell-based; conditions: MDA-MB-231, 72 h
MDA-MB-231 [13] = test: Cytotoxicity against cisplatin sensitive human MDA-MB-231 cells after 72 hrs by MTT assay; assay type: functional, cell-based; conditions: MDA-MB-231, 72 h
In short: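 MDA-MB-231 (parental), 10 000 cells/well, in DMEM with 15% FCS at 37 °C, 5% CO2. Compounds added 24 h after seeding for 72 h. MTT (5 mg/mL in PBS) was added, formazan dissolved in DMSO, absorbance read at 544 and 690 nm. IC50 from four-parameter logistic fit of ≥3 experiments in triplicate.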

Histone deacetylase [14] = test: Inhibition of HDAC in cisplatin resistant human A2780 cells after 18 hrs by fluorescence assay; assay type: cell-based
Histone deacetylase [15] = test: Inhibition of HDAC in human A2780 cells after 18 hrs by fluorescence assay; assay type: cell-based
A2780 = test: Cytotoxicity against human A2780 cells after 72 hrs by MTT assay; assay type: functional, cell-based; conditions: A2780, 72 h
[16] = tested on: A2780 CisR (Homo sapiens); test: cells; conditions: 72 h

Chain of Histone deacetylase 2 (Q92769 whole entry): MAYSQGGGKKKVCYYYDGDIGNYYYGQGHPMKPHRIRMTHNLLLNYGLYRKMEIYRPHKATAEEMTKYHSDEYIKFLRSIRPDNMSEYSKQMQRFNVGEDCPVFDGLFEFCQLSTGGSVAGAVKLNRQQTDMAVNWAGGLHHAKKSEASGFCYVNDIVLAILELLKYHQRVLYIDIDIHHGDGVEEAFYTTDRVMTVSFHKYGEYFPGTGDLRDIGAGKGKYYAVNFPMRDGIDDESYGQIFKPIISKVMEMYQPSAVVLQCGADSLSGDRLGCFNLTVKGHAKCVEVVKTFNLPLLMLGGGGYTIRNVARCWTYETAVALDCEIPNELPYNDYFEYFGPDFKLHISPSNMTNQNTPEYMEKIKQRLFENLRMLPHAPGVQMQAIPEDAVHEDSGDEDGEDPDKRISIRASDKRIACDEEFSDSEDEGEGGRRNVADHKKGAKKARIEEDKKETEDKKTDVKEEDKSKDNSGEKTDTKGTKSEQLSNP
Chain of Histone deacetylase 1 (Q13547 whole entry): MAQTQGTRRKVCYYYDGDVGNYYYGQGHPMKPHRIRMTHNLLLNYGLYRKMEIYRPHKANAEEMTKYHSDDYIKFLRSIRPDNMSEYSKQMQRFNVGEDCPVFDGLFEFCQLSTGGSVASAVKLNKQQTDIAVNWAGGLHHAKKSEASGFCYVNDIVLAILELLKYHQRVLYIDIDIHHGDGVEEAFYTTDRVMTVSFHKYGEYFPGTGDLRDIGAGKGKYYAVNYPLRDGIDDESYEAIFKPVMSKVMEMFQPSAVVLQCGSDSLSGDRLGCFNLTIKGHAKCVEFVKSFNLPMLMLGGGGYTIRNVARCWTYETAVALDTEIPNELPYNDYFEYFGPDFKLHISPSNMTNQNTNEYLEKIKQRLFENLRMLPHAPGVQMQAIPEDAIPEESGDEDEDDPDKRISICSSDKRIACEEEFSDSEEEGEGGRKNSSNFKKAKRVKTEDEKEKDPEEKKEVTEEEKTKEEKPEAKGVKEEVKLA
Chain of Histone deacetylase 5 (Q9UQL6 whole entry): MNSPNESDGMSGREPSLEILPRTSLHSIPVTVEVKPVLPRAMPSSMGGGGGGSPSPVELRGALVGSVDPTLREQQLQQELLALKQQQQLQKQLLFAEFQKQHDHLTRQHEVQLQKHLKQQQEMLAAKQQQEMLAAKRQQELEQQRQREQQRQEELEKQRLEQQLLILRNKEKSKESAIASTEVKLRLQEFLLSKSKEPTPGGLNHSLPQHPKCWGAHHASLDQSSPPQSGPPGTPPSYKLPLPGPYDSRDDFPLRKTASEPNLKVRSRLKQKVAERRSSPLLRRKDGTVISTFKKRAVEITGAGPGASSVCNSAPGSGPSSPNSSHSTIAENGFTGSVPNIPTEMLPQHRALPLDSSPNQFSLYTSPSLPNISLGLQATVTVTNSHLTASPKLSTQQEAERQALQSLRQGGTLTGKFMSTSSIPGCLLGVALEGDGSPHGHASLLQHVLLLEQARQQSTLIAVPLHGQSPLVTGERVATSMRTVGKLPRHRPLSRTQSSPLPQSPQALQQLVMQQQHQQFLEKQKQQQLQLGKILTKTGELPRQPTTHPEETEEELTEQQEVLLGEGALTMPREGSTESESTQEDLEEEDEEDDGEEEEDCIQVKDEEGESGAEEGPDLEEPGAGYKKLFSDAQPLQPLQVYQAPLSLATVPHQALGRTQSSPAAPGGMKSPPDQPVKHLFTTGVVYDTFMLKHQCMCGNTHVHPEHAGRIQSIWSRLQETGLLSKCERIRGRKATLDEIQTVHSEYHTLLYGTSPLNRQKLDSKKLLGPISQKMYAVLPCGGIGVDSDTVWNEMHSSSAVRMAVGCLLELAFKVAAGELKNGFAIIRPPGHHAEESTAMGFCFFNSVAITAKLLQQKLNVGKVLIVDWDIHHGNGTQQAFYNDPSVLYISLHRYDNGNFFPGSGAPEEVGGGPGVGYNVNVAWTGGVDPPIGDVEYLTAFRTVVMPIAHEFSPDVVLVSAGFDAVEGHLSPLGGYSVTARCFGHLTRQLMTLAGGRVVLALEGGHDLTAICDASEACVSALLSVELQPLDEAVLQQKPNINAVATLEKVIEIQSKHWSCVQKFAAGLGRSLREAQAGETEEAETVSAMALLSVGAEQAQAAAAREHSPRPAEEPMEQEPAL
Chain of Histone deacetylase 4 (P56524 whole entry): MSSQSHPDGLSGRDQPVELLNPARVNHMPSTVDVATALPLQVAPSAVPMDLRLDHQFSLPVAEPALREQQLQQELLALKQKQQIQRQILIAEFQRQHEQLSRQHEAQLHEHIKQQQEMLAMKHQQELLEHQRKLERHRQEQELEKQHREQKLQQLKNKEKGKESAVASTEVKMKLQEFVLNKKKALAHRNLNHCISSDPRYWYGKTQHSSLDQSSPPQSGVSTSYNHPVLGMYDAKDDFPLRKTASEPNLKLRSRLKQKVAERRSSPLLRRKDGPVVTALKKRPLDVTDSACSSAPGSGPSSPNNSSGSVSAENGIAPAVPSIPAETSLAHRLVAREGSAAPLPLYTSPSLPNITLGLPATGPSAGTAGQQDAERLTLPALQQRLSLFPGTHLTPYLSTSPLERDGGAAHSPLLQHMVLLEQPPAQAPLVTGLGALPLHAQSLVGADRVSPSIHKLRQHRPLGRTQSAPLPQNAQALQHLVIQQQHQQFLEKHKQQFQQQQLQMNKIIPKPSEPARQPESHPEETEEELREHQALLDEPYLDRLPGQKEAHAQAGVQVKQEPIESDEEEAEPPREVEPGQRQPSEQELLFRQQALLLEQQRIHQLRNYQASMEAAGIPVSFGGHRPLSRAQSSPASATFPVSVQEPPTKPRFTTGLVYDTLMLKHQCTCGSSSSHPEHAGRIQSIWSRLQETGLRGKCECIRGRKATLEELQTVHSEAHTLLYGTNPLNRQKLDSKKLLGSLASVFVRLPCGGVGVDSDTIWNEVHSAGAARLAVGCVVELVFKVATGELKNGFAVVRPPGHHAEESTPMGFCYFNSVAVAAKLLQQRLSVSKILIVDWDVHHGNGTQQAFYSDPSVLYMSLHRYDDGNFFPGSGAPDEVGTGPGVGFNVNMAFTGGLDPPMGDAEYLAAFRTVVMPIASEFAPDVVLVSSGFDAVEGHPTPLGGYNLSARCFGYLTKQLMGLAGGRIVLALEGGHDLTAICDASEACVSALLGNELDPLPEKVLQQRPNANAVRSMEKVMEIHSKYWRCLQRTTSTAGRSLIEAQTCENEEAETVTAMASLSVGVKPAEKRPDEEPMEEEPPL

| IC50 (Histone deacetylase 11) [nM] | IC50 (Histone deacetylase 8) [nM] | IC50 [1] [nM] | IC50 (Histone deacetylase 5) [nM] | IC50 (Histone deacetylase 4) [nM] | IC50 (Histone deacetylase 2) [nM] | IC50 (Histone deacetylase 1) [nM] | IC50 (Histone deacetylase [2]) [nM] | IC50 (Histone deacetylase [3]) [nM] | IC50 (Histone deacetylase [4]) [nM] | IC50 (Histone deacetylase [5]) [nM] | IC50 (Histone deacetylase [6]) [nM] | IC50 (Histone deacetylase [7]) [nM] | IC50 (Histone deacetylase [14]) [nM] | SMILES | IC50 (KYSE-510 [8]) [nM] | IC50 (KYSE-510 [9]) [nM] | IC50 (CAL-27 [10]) [nM] | IC50 (CAL-27 [11]) [nM] | IC50 (MDA-MB-231 [12]) [nM] | IC50 (MDA-MB-231 [13]) [nM] | other results |
| --- | --- | --- | --- | --- | --- | --- | --- | --- | --- | --- | --- | --- | --- | --- | --- | --- | --- | --- | --- | --- | --- |
| 997 | 833 | 18.1 | 33.4 | 82.6 | 944 | 320 | 1100 | 2820 | 910 | 1100 | 1660 | 1570 | 880 | Cc1ccc(C(=O)NOCCCCCC(=O)NO)cc1C | 10000 | 9460 | 4310 | 2900 | 3770 | 2770 | IC50 (Histone deacetylase [15]): 1610 nM; IC50 (A2780): 1540 nM; IC50 [16]: 1780 nM |
| 2140 | 1040 | 26.9 | 2.31 | 16.3 | 1390 | 341 | 1130 | 2620 | 880 | 1000 | 1280 | 1410 | 900 | Cc1cccc(C(=O)NOCCCCCC(=O)NO)c1 | 8190 | 8210 | 3720 | 2970 | 3810 | 2790 | IC50 (Histone deacetylase [15]): 1580 nM; IC50 (A2780): 2100 nM; IC50 [16]: 2250 nM |
